Consider 21 molecules from ChEMBL document CHEMBL3611977, “Synthesis, pharmacological evaluation and docking studies of pyrrole structure-based CB2 receptor antagonists” (Eur J Med Chem, 2015).

Experiment [1] addresses T1, Cannabinoid receptor 2 (Homo sapiens, UniProt P34972). Put plainly: Displacement of [3H]-CP55940 from human CB2 receptor transfected in HEK293EBNA cell membranes after 90 mins by liquid scintillation counting analysis. On the set-up: species or system HEK293-EBNA. The gist of the method:
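Human CB2-transfected HEK293EBNA membranes (about 0.18 mg/mL protein) in Tris-HCl with EDTA, MgCl₂ and fatty-acid-free BSA, pH 7.4. Compounds were pre-screened at a single concentration, with full curves only if displacement exceeded 50%. Ki from iterative curve fitting, three independent experiments in triplicate.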
Background: Loss of bound radioactivity is the signal in a displacement assay; it reports binding, not function.

In experiment [2] the target is Cannabinoid receptor 1 (Homo sapiens, UniProt P21554). Briefly: Displacement of [3H]-CP55940 from human CB1 receptor transfected in HEK293EBNA cell membranes after 90 mins by liquid scintillation counting analysis. On the set-up: species or system HEK293-EBNA.
For experiment [3], the target named is Cannabinoid receptor 2 (Mus musculus) (UniProt P47936). Put plainly: Antagonist/inverse agonist activity at CB2 receptor in mouse BV-2 cells assessed as LPS-induced PGE2 relaese at 10 fold Ki after 16 hrs by ELISA immunoassay in presence of CB2R antagonist SR144528. The format is cell-based. The gist of the method:
(§1)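 Mouse BV-2 microglia plated at 5 × 10⁵ cells/well on poly-L-ornithine and grown overnight in DMEM with 10% FBS at 37 °C and 5% CO₂. The medium was switched to 1% FBS 1 h before treatment. Cells were then given LPS (E. coli 055:B5) for 16 h, alone or with test compound, and PGE2 release was measured. Data were analysed by one-way ANOVA.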
In general terms: In an ELISA, binding on a coated surface is turned into a signal by an enzyme label.

For experiment [4], the target named is T1, Cannabinoid receptor 2. Briefly: Antagonist/inverse agonist activity at human CB2 receptor transfected in Chem4 cell membranes after 30 mins by [35S]-GTPgammaS binding assay. The format is functional. The gist of the method: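 Purchased CB2R-containing membranes in 20 mM HEPES with 100 mM NaCl and 10 mM MgCl₂, pH 7.4. Compound was added from 10⁻¹¹ to 10⁻⁵ M together with 30 nM CP55,940 and incubated 30 min at 30 °C. Non-specific signal was defined with unlabelled GTPγS. The reaction was stopped by GF/C filtration with phosphate-buffer washes, then scintillation counting.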
For orientation: GTPγS is a poorly hydrolysed GTP analogue; its binding reports G protein activation.

In experiment [5] the target is Cannabinoid receptor 2 (Mus musculus) (UniProt P47936). Put plainly: Antagonist/inverse agonist activity at CB2 receptor in mouse BV-2 cells assessed as inhibition of WIN55,212-2-mediated attenuation of LPS-induced PGE2 release at 10 fold Ki after 16 hrs by ELISA immunoassay. The format is cell-based. The gist of the method:
as §1

Experiment [6] has the same target. Briefly: Antagonist/inverse agonist activity at CB2 receptor in mouse BV-2 cells assessed as LPS-induced PGE2 relaese at 10 fold Ki after 16 hrs by ELISA immunoassay. The format is cell-based. The gist of the method:
as §1

The target is the same in experiment [7]. The conditions noted are these: BV-2, 10 uM.

Calls of active or inactive are those of the source. The calls are words filed in the database; no cut-off is given here. Bounds are passed on as bounds.

T1 sequence (P34972 whole entry): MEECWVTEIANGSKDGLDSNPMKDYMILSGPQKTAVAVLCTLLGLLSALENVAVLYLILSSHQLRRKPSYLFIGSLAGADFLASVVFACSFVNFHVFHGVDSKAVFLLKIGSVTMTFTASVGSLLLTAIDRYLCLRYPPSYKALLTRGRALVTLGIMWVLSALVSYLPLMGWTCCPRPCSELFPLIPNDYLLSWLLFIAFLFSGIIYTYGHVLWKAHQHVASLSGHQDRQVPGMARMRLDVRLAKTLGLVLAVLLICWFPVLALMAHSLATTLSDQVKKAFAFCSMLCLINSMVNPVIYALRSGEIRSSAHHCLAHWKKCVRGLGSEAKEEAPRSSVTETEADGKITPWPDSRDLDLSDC
Chain of Cannabinoid receptor 1 (P21554 whole entry): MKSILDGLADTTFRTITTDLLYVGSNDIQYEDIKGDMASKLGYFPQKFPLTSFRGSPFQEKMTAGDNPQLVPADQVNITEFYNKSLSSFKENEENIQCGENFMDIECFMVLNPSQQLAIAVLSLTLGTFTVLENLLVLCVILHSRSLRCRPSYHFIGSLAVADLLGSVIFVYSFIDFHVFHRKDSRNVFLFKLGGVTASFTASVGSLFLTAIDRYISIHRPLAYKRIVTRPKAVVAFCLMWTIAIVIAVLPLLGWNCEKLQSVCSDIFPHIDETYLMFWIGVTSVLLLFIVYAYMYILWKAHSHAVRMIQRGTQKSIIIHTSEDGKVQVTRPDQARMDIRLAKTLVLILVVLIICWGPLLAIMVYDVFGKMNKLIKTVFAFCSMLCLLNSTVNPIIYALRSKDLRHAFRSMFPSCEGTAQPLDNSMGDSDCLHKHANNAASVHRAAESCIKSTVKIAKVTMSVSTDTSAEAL
Chain of Cannabinoid receptor 2 (Mus musculus) (P47936 whole entry): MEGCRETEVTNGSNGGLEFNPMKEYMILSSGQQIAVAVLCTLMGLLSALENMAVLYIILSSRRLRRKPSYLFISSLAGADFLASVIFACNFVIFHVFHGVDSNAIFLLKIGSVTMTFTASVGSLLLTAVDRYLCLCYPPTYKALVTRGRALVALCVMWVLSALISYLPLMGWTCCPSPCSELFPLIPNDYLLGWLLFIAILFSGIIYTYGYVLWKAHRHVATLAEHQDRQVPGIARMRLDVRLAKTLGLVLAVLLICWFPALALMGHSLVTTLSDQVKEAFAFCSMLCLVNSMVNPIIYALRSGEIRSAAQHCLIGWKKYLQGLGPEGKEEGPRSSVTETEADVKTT

As usually defined, the Ki is the equilibrium dissociation constant of an inhibitor or competing ligand from its target. A high value points to weaker binding. Take `Cc1ccc(Cn2cc(C(=O)NCC34CC5CC(CC(C5)C3)C4)cc2-c2ccc(Cl)c(C)c2)cc1`: the Ki in experiment [1] and in experiment [2] was greater than 5000 nM in each case.
As for `Cc1ccc(Cn2cc(C(=O)NN3CCCCC3)cc2-c2ccc(Cl)c(C)c2)cc1`, the Ki in experiment [1] and in experiment [2] was greater than 5000 nM each time.
Regarding `Cc1ccc(Cn2cc(C(=O)Nc3cccc4ccccc34)cc2-c2ccc(Cl)c(C)c2)cc1`, the Ki in experiment [1] and in experiment [2] was greater than 5000 nM throughout.
In turn, `Cc1ccc(Cn2cc(C(=O)N[C@@H](C)C3CCCCC3)cc2-c2ccc(Cl)c(C)c2)cc1` returned a Ki in experiment [1] of 492 nM.
As usually defined, the IC50 is the concentration that gives 50% inhibition. Read a low IC50 as inhibition by little substance. In the case of `Cc1ccc(Cn2cc(C(=O)NC[C@@H]3CCC4C[C@@H]3C4(C)C)cc2-c2ccc(Cl)c(C)c2)cc1`, the inhibition result in experiment [3], in experiment [5] and in experiment [6] was “Active” throughout. In experiment [4], this molecule showed an IC50 of 1820 nM. Besides, the Ki is 72.2 nM in experiment [1] and greater than 5000 nM in experiment [2].
For `Cc1ccc(Cn2cc(C(=O)NN3CCCCCC3)cc2-c2ccc(Cl)c(C)c2)cc1`, the Ki was 575 nM in experiment [1] and greater than 5000 nM in experiment [2].
On to `Cc1ccc(Cn2cc(CN3CCN(c4ccc(Cl)c(Cl)c4)CC3)cc2-c2ccc(Cl)c(C)c2)cc1`, for which the Ki in experiment [1] and in experiment [2] was greater than 5000 nM each time.
Take `Cc1ccc(Cn2cc(C(=O)N[C@H]3C[C@@H](C)CC[C@@H]3C(C)C)cc2-c2ccc(Cl)c(C)c2)cc1`: the Ki is 1100 nM in experiment [1] and greater than 5000 nM in experiment [2].
In experiment [1], `Cc1ccc(Cn2nc(C(=O)N[C@@H]3CC4CC[C@@]3(C)C4(C)C)cc2-c2ccc(Cl)c(C)c2)cc1` came in with a Ki of 7.2 nM.
As for `Cc1ccc(Cn2cc(C(=O)N3CCN(c4ccccc4Cl)CC3)cc2-c2ccc(Cl)c(C)c2)cc1`, the results for the Ki in experiment [1] and in experiment [2] were 1710 nM and greater than 5000 nM, respectively.
As to `Cc1ccc(Cn2cc(C(=O)N[C@@H]3C(C)(C)C4CC[C@@]3(C)C4)cc2-c2ccc(Cl)c(C)c2)cc1`, the inhibition result in experiment [3], in experiment [5] and in experiment [6] was “Active” throughout. Also, in experiment [4], the IC50 worked out at 171 nM. In addition, the Ki came to 5.7 nM in experiment [1] and 1470 nM in experiment [2].
`Cc1ccc(Cn2cc(C(=O)N3CCCCC3)cc2-c2ccc(Cl)c(C)c2)cc1`: the Ki was found to be 106 nM in experiment [1] and 3070 nM in experiment [2].
For the molecule `Cc1ccc(Cn2cc(C(=O)NC34CC5CC(CC(C5)C3)C4)cc2-c2ccc(Cl)c(C)c2)cc1`, the Ki in experiment [1] and in experiment [2] was greater than 5000 nM each time.
Consider `Cc1ccc(Cn2cc(CN3CCN(c4ccc(Cl)cc4)CC3)cc2-c2ccc(Cl)c(C)c2)cc1`, for which the Ki in experiment [1] and in experiment [2] was greater than 5000 nM each time.
For the molecule `Cc1ccc(Cn2cc(C(=O)NC3CCCCC3)cc2-c2ccc(Cl)c(C)c2)cc1`, the Ki in experiment [1] is 244 nM; in experiment [2] it was greater than 5000 nM.
For the molecule `Cc1ccc(Cn2cc(C(=O)N[C@@H]3C[C@@H]4C[C@H]([C@H]3C)C4(C)C)cc2-c2ccc(Cl)c(C)c2)cc1`, the Ki in experiment [1] was greater than 5000 nM.
For `Cc1ccc(Cn2cc(C(=O)N[C@@H]3CC4CC[C@@]3(C)C4(C)C)cc2-c2ccc(Cl)c(C)c2)cc1`, the Ki in experiment [1] came out at 164 nM; in experiment [2] it was 368 nM.
`Cc1ccc(Cn2cc(CN[C@@H]3C(C)(C)C4CC[C@@]3(C)C4)cc2-c2ccc(Cl)c(C)c2)cc1` returned an inhibitory constant (Ki) in experiment [1] of 343 nM. In other words, the sub-micromolar range.
For the molecule `Cc1ccc(Cn2nc(C(=O)N[C@@H]3C(C)(C)[C@@H]4CC[C@@]3(C)C4)cc2-c2ccc(Cl)c(C)c2)cc1`, the inhibition result in experiment [7] was “Active”.
`Cc1ccc(Cn2cc(C(=O)N[C@H](C)C3CCCCC3)cc2-c2ccc(Cl)c(C)c2)cc1`: the Ki in experiment [1] and in experiment [2] was greater than 5000 nM throughout.
For `Cc1ccc(Cn2cc(C(=O)NN3CCCC3)cc2-c2ccc(Cl)c(C)c2)cc1`, the Ki in experiment [1] and in experiment [2] was greater than 5000 nM in each case.
